In ChEMBL document CHEMBL3525944, “Nonlinear pharmacokinetics of 5-methoxy-N,N-dimethyltryptamine in mice” (Drug Metab Dispos, 2011):

Legend:
[1] = Bioavailability in CYP2D6-humanized transgenic FVB/N mouse at 10 mg/kg, ip by LC-MS/MS analysis; format: ADME, organism-based; conditions: in vivo
[2] = system: Mus musculus; assay: Dose normalized AUC (0 to infinity) in CYP2D6-humanized transgenic FVB/N mouse at 20 mg/kg, ip by LC-MS/MS analysis; format: ADME, organism-based; parameters: dose 20 mg/kg, route intraperitoneal; conditions: in vivo
[3] = Bioavailability in wild-type FVB/N mouse at 20 mg/kg, ip by LC-MS/MS analysis; format: ADME, organism-based; conditions: in vivo
[4] = system: Mus musculus; assay: AUC (0 to infinity) in wild-type FVB/N mouse at 2 mg/kg, ip by LC-MS/MS analysis; format: ADME, organism-based, Plasma; parameters: time infinity, dose 2 mg/kg, route intraperitoneal; conditions: in vivo
[5] = system: Mus musculus; assay: AUC (0 to infinity) in wild-type FVB/N mouse at 2 mg/kg, iv by LC-MS/MS analysis; format: ADME, organism-based, Plasma; parameters: time infinity, dose 2 mg/kg, route intravenous; conditions: in vivo
[6] = system: Mus musculus; assay: Dose normalized AUC (0 to infinity) in wild-type FVB/N mouse at 10 mg/kg, ip by LC-MS/MS analysis; format: ADME, organism-based; parameters: dose 10 mg/kg, route intraperitoneal; conditions: in vivo
[7] = system: Mus musculus; assay: Dose normalized AUC (0 to infinity) in wild-type FVB/N mouse at 10 mg/kg, iv by LC-MS/MS analysis; format: ADME, organism-based; parameters: dose 10 mg/kg, route intravenous; conditions: in vivo
[8] = Clearance in CYP2D6-humanized transgenic FVB/N mouse at 20 mg/kg, iv by LC-MS/MS analysis; format: ADME, organism-based; parameters: dose 20 mg/kg, route intravenous; conditions: in vivo
[9] = Volume of distribution at steady state in CYP2D6-humanized transgenic FVB/N mouse at 10 mg/kg, iv by LC-MS/MS analysis; format: ADME, organism-based; parameters: dose 10 mg/kg, route intravenous; conditions: in vivo, read-out: Vdss
Method in brief: (§1)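 Male 8-week FVB/N wild-type or CYP2D6-humanized mice (25-30 g) given 5-MeO-DMT oxalate in saline i.v. at 5 µL/g body weight. Serum collected 0-180 min, N = 3 per time point, proteins precipitated with ice-cold acetonitrile containing internal standard, LC-MS/MS. Noncompartmental analysis of composite mean data; t1/2 = 0.693/terminal slope; Vss = CL×AUMC/AUC, CL = dose/AUC0→∞.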

[10] = system: Mus musculus; assay: Dose normalized AUC (0 to infinity) in CYP2D6-humanized transgenic FVB/N mouse at 2 mg/kg, ip by LC-MS/MS analysis; format: ADME, organism-based; parameters: dose 2 mg/kg, route intraperitoneal; conditions: in vivo
[11] = system: Mus musculus; assay: AUC (0 to infinity) in wild-type FVB/N mouse at 20 mg/kg, ip by LC-MS/MS analysis; format: ADME, organism-based, Plasma; parameters: time infinity, dose 20 mg/kg, route intraperitoneal; conditions: in vivo
[12] = Bioavailability in CYP2D6-humanized transgenic FVB/N mouse at 20 mg/kg, ip by LC-MS/MS analysis; format: ADME, organism-based; conditions: in vivo
[13] = system: Mus musculus; assay: AUC (0 to infinity) in wild-type FVB/N mouse at 10 mg/kg, ip by LC-MS/MS analysis; format: ADME, organism-based, Plasma; parameters: time infinity, dose 10 mg/kg, route intraperitoneal; conditions: in vivo
[14] = Volume of distribution at steady state in wild-type FVB/N mouse at 20 mg/kg, iv by LC-MS/MS analysis; format: ADME, organism-based; parameters: dose 20 mg/kg, route intravenous; conditions: in vivo, read-out: Vdss; method in brief: as §1
[15] = Cmax in wild-type FVB/N mouse at 10 mg/kg, ip by LC-MS/MS analysis; format: ADME, organism-based; parameters: dose 10 mg/kg, route intraperitoneal; conditions: in vivo
[16] = Half life in wild-type FVB/N mouse at 2 mg/kg, iv by LC-MS/MS analysis; format: ADME, organism-based; parameters: dose 2 mg/kg, route intravenous; conditions: in vivo; method in brief: as §1
[17] = system: Mus musculus; assay: Dose normalized AUC (0 to infinity) in wild-type FVB/N mouse at 20 mg/kg, iv by LC-MS/MS analysis; format: ADME, organism-based; parameters: dose 20 mg/kg, route intravenous; conditions: in vivo
[18] = system: Mus musculus; assay: Dose normalized AUC (0 to infinity) in CYP2D6-humanized transgenic FVB/N mouse at 10 mg/kg, ip by LC-MS/MS analysis; format: ADME, organism-based; parameters: dose 10 mg/kg, route intraperitoneal; conditions: in vivo
[19] = Volume of distribution at steady state in wild-type FVB/N mouse at 2 mg/kg, iv by LC-MS/MS analysis; format: ADME, organism-based; parameters: dose 2 mg/kg, route intravenous; conditions: in vivo, read-out: Vdss; method in brief: as §1
[20] = Cmax in CYP2D6-humanized transgenic FVB/N mouse at 10 mg/kg, ip by LC-MS/MS analysis; format: ADME, organism-based; parameters: dose 10 mg/kg, route intraperitoneal; conditions: in vivo
[21] = Clearance in wild-type FVB/N mouse at 10 mg/kg, iv by LC-MS/MS analysis; format: ADME, organism-based; parameters: dose 10 mg/kg, route intravenous; conditions: in vivo
[22] = Clearance in CYP2D6-humanized transgenic FVB/N mouse at 2 mg/kg, iv by LC-MS/MS analysis; format: ADME, organism-based; parameters: dose 2 mg/kg, route intravenous; conditions: in vivo
[23] = Tmax in CYP2D6-humanized transgenic FVB/N mouse at 20 mg/kg, ip by LC-MS/MS analysis; format: ADME, organism-based; parameters: dose 20 mg/kg, route intraperitoneal; conditions: in vivo
Method in brief: (§2)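 Male 8-week FVB/N wild-type or CYP2D6-humanized mice given 5-MeO-DMT oxalate in saline i.p. at 10 µL/g body weight. Serum sampled 0-180 min, N = 4 per time point, processed by acetonitrile protein precipitation with internal standard, quantified by LC-MS/MS. Tmax taken as observed from composite mean serum concentration-time data.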

[24] = Tmax in CYP2D6-humanized transgenic FVB/N mouse at 2 mg/kg, ip by LC-MS/MS analysis; format: ADME, organism-based; parameters: dose 2 mg/kg, route intraperitoneal; conditions: in vivo; method in brief: as §2
[25] = system: Serum; assay: Drug recovery in CYP2D6-humanized transgenic FVB/N mouse serum by LC-MS/MS analysis; format: ADME, cell-free
[26] = Clearance in CYP2D6-humanized transgenic FVB/N mouse at 10 mg/kg, iv by LC-MS/MS analysis; format: ADME, organism-based; parameters: dose 10 mg/kg, route intravenous; conditions: in vivo
[27] = Half life in wild-type FVB/N mouse at 10 mg/kg, iv by LC-MS/MS analysis; format: ADME, organism-based; parameters: dose 10 mg/kg, route intravenous; conditions: in vivo
[28] = Tmax in wild-type FVB/N mouse at 2 mg/kg, ip by LC-MS/MS analysis; format: ADME, organism-based; parameters: dose 2 mg/kg, route intraperitoneal; conditions: in vivo; method in brief: as §2
[29] = system: Mus musculus; assay: AUC (0 to infinity) in wild-type FVB/N mouse at 20 mg/kg, iv by LC-MS/MS analysis; format: ADME, organism-based, Plasma; parameters: time infinity, dose 20 mg/kg, route intravenous; conditions: in vivo
[30] = Tmax in CYP2D6-humanized transgenic FVB/N mouse at 10 mg/kg, ip by LC-MS/MS analysis; format: ADME, organism-based; parameters: dose 10 mg/kg, route intraperitoneal; conditions: in vivo; method in brief: as §2
[31] = system: Mus musculus; assay: AUC (0 to infinity) in CYP2D6-humanized transgenic FVB/N mouse at 10 mg/kg, iv by LC-MS/MS analysis; format: ADME, organism-based, Plasma; parameters: time infinity, dose 10 mg/kg, route intravenous; conditions: in vivo
[32] = Ratio of drug level in brain to serum in wild-type FVB/N mouse at 10 mg/kg, ip by LC-MS/MS analysis; format: ADME, organism-based; parameters: dose 10 mg/kg, route intraperitoneal
Method in brief: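 Mice dosed i.p. with 5-MeO-DMT in saline and killed at 20, 30 or 60 min. Brain homogenized in ice-cold saline and extracted liquid-liquid; serum processed by acetonitrile precipitation. Both quantified by LC-MS/MS (brain range 4.1-3000 nM). Ratio is brain over serum concentration at the same time point.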

[33] = Cmax in wild-type FVB/N mouse at 20 mg/kg, ip by LC-MS/MS analysis; format: ADME, organism-based; parameters: dose 20 mg/kg, route intraperitoneal; conditions: in vivo
[34] = system: Mus musculus; assay: AUC (0 to infinity) in wild-type FVB/N mouse at 10 mg/kg, iv by LC-MS/MS analysis; format: ADME, organism-based, Plasma; parameters: dose 10 mg/kg, route intravenous, time infinity; conditions: in vivo
[35] = system: Serum; assay: Drug uptake in CYP2D6-humanized transgenic FVB/N mouse serum by LC-MS/MS analysis; format: ADME, cell-free; conditions: read-out: Drug uptake

## COc1ccc2[nH]cc(CCN(C)C)c2c1.O=C(O)C(=O)O
[1]
  bioavailability: 61%
[2]
  AUC/dose: 6.2 kg·min/L
[3]
  bioavailability: 71%
[4]
  AUC: 24.9 µmol·min/L
[5]
  AUC: 47.6 µmol·min/L
[6]
  AUC/dose: 5.03 kg·min/L
[7]
  AUC/dose: 10.6 kg·min/L
[8]
  clearance: 6.6 L/h/kg
[9]
  Vd: 1.68 L/kg
[10]
  AUC/dose: 2.28 kg·min/L
[11]
  AUC: 654 µmol·min/L
[12]
  bioavailability: 65.6%
[13]
  AUC: 231 µmol·min/L
[14]
  Vd: 1.84 L/kg
[15]
  Cmax: 7 µM
[16]
  half-life: 9.2 min
[17]
  AUC/dose: 10 kg·min/L
[18]
  AUC/dose: 4.92 kg·min/L
[19]
  Vd: 2.27 L/kg
[20]
  Cmax: 8.93 µM
[21]
  clearance: 5.64 L/h/kg
[22]
  clearance: 11.4 L/h/kg
[23]
  Tmax: 5 min
[24]
  Tmax: 3 min
[25]
  Drug recovery: 62%
[26]
  clearance: 7.2 L/h/kg
[27]
  half-life: 12 min
[28]
  Tmax: 3 min
[29]
  AUC: 920 µmol·min/L
[30]
  Tmax: 5 min
[31]
  AUC: 369 µmol·min/L
[32]
  Kp: 1.8
[33]
  Cmax: 15.8 µM
[34]
  AUC: 487 µmol·min/L
[35]
  concentration: 0.0041 µM
